# Compounds with a hit are over-represented: about 4.1% of the library has one in this group of screens.
# FLuc act counter: FLuc activators, initial screening, artefact control for FLuc-dependent activation tests, biochemical, ATPlite luminescence | Luciferin 4-monooxygenase (Photinus pyralis), P08659 | activation factor at 10 µM | AID 1027, 2008 | ATPlite luciferase biochemical, 10 min; 0 = ATP-free wells, 1 = DMSO control | 200,000 tested, under 10 active;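 active means luciferase activation factor, scaled between plate controls, of at least 2 with compound at 10 µM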
# Target sequence (P08659 whole entry, looked up): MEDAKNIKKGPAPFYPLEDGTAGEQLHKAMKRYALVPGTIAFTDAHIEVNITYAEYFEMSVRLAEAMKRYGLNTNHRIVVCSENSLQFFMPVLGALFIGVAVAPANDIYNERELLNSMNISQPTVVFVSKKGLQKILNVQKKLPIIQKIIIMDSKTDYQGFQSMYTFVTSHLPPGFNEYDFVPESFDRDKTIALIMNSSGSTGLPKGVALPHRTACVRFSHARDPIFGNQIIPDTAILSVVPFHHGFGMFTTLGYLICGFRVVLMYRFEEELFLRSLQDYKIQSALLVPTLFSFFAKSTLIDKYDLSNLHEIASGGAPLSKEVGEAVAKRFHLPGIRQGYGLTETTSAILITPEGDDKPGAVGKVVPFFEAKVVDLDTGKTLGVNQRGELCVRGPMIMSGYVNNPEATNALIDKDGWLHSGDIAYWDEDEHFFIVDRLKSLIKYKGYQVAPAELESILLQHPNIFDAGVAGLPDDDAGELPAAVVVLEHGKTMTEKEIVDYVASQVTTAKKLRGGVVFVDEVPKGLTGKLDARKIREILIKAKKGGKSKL
#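 assay system = Luciferase/luciferin detection reagent, cell-free biochemical luciferase assay | also added = ATP substrate | times = 10 min post-reagent at room temperature | measured by = luminescence from luciferase reaction | measure = luciferase activation, seen as luminescence increase over controls | benchmarks = low control with PBS replacing ATP, high control enzyme plus ATP without compound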
# STAT1 act: STAT1 signaling activators, primary screen, cell-based, HTS, luciferase reporter; NIH 3T3 STAT1-luciferase reporter, IFN-gamma, luminescence; 100% = IFN-gamma alone, no compound; activation (% of control), % at 5.5 µM; hit rate 2.6% among 200,000; AID 932, 2007;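 active means activation above the screen-wide mean activation plus 3 SD, cut at about 130% in these data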;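 further: raw ratio to IFN-gamma control signal so 100% means no change and 0% no light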
# APP 5'UTR act: activators of APP 5'UTR luciferase reporter, primary screen, SH-SY5Y cells; SH-SY5Y APP 5'UTR luciferase reporter, luminescence; zero percent = DMSO vehicle wells; activation, % at 2 µM; hit rate 1% among 190,000; AID 1276, 2008;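 active means activation above a set limit, based on mean plus 3 SD of controls, cut at about 140% in these data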
# NF-kB neuron act: activators of NF-kB expression in neurons, primary screen, cell-based, HTS; human neuronal cells, NF-kB reporter expression; hits give high values; fold change at 12.5 µM; hit rate 1.6% among 190,000; in the data active means fold change above about 3.3
# FLuc inhib CS: firefly luciferase enzyme inhibitors, primary screen, artefact control for luciferase-based inhibitor screens, biochemical, luminescence, ATPLite; 10 min; Luciferin 4-monooxygenase (Photinus pyralis), P08659; hit rate 1.5% among 200,000; inhibition, % at 10 µM; AID 1006, 2008;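 active means inhibition above about 50% when tested at 10 µM, limit read from the data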
# Active calls of the source: *; . = no result shown.
SMILES,FLuc act counter,STAT1 act,APP 5'UTR act,NF-kB neuron act,FLuc inhib CS
COc1ccc(OC)c(NC(=O)c2cnc3ccccn3c2=O)c1,.,103,2,.,.
Cc1ccc(C(=O)Cn2cnc3ccccc3c2=O)cc1C,0.9,138*,28,3.3*,9
CCC(C)C(NC(=O)C1CCC(C)CC1)C(=O)NCCCN1CCCCC1CC (stereo not drawn),1.1,106,-1,0.83,-8
c1ccc(OCc2nc3ccccc3[nH]2)cc1,0.7,129*,101,2.4,34
O=C(Nc1cc2c(ccc3ccccc32)oc1=O)C1CCCCC1,1,96,2,1.1,-5
CC(=O)NCc1ccc(-c2nc3ccccc3s2)cc1,0.4,136*,151*,1.1,64*
CN(C)c1nc(N)nc(-c2nc3ccccc3s2)n1,0.7,135*,25,2.9,32
O=C(Nc1cccc(-c2cnc3ccccc3n2)c1)c1ccco1,0.9,126,.,0.64,6
CCc1ccc(NC(=O)C2CCCN(S(C)(=O)=O)C2)cc1 (stereo not drawn),1.1,103,15,1.2,-7
O=C(NCCc1ccccc1)Nc1ccc(Cl)cc1,1.1,147*,.,2.8,-5
Cc1ccc(Cn2c(SCC(=O)NCC3CCCO3)nc3c2c(=O)n(C)c(=O)n3C)cc1 (stereo not drawn),1,93,32,0.83,-4
COC(=O)c1ccc(NC(=O)Cc2ccc(C)cc2)cc1,1,101,21,1.2,-5
O=C(CCSc1ccc(Cl)cc1)Nc1cccnc1,1,100,2,7.7*,1
Cc1ccc(S(=O)(=O)NC2=NCN(CCc3ccccc3)CN2)cc1,1,97,-10,1.2,4
O=C(/C=C/N1CCOCC1)c1coc2ccccc12,0.5,136*,49,2.4,54*
CCOc1nc(C)ccc1-c1noc(-c2ccccn2)n1,1,113,16,1.4,5
O=C(O)c1cccc(NS(=O)(=O)c2ccc3c(c2)OCCCO3)c1,1.1,98,-15,1.3,-8
Cc1cc(C(=O)COC(=O)c2ccc[nH]c2=O)c(C)n1C1CC1,0.4,120,4,0.86,64*
O=C(Nc1nc(-c2ccccc2)cs1)C1COc2ccccc2O1 (stereo not drawn),1.1,105,-3,1.4,-5
Cc1ccc(C(=O)Nc2cccc(-c3cnc4ccccc4n3)c2)cc1,0.9,100,-9,1.8,6
O=C(N/N=C/c1ccccc1)c1[nH]ncc1Br,0.3,130*,19,2.5,70*
CC(C)c1cc(C(=O)Nc2ccc3c(c2)OCO3)no1,0.5,116,145*,6.4*,45
CC(=O)c1cc2c(cc1NC(=O)CCCC(=O)O)OCO2,1.1,95,5,0.98,-7
CO/N=C/C(C#N)c1ncc(C(F)(F)F)cc1Cl (stereo not drawn),1,91,1,1.2,-2
C/C(=N\Nc1cccc([N+](=O)[O-])c1)c1ccccc1O,1,135*,42,1.8,0
SMILES,FLuc act counter,STAT1 act,APP 5'UTR act,NF-kB neuron act,FLuc inhib CS
Cc1nn(Cc2ccccc2)c(Cl)c1C(=O)NCCc1ccccc1,0.9,149*,91,4.3*,13
CSc1ccc(/C=C/C(=O)NC(=O)c2ccccc2O)cc1,0.1,96,89,3.7*,86*
NC(=O)c1c(NC(=O)c2ccccc2)sc2c1CCc1ccccc1-2,0.8,140*,17,4.1*,21
COCC(=O)Nc1ccc(OCc2ccccc2)cc1,0.8,131*,22,1.7,17
CN(C)c1cccc(C(=O)N/N=C/c2ccsc2)c1,0.1,125,37,1,90*
COC(=O)c1nn(-c2ccc3c(c2)CCN3C(C)=O)cc1O,0.1,89,-23,0.91,94*
Cn1c(=O)c2c(ncn2CC(=O)N2CCN(C(=O)c3ccco3)CC2)n(C)c1=O,1,103,-11,1.1,-2
O=C(NN1C(=O)C2C3C=CC(C4CC34)C2C1=O)c1cccc(Cl)c1 (stereo not drawn),1,113,4,1.7,2
COc1ccccc1N1C(=O)CC(N2CCc3ccccc32)C1=O (stereo not drawn),1,104,13,1.1,4
Brc1ccc(-c2nnc(-c3ccc4c(c3)OCO4)o2)o1,0.4,115,5,4*,60*
Cc1csc2nc(CSc3nc4ccccc4o3)cn12,0.9,120,72,2,9
Cc1ccccc1C(=O)NC(CC(C)C)C(=O)OCc1cc(=O)n2cc(Br)ccc2n1 (stereo not drawn),1,138*,74,3.5*,2
CCCCCCCCn1cnc2c(N)c(C)c(C)cc21,1,112,-6,4.5*,-2
CCOC(=O)c1nn(-c2ccc(C)c(C)c2)cc1O,0.5,101,114,2.9,50*
O=C(Nc1ccncc1)c1ccc(-c2ccccc2)cc1,0.7,84,25,1.4,26
COc1ccc(C2C(C(N)=O)=C(C)Nc3nc(-c4ccccc4OC)nn32)cc1OC (stereo not drawn),1,97,-5,1,-4
O=c1c2ccccc2nc(SCc2cc(F)cc3c2OCOC3)n1Cc1ccco1,1.1,104,-2,1.5,-9
COC(=O)C1CCN(C(=O)CCCOc2ccccc2)CC1,0.9,132*,146*,2.8,11
CCN(CC)C(=O)C1CCCN(C(=O)Nc2ccc(NC(=O)N3CCCC(C(=O)N(CC)CC)C3)cc2)C1 (stereo not drawn),1,100,-1,1.1,-3
COc1ccc(N=Cc2nc(-c3ccccc3)oc2OC(=O)c2ccccc2)cc1,1,132*,102,2,4
Cc1ccc(S(=O)(=O)N2CCC(C(=O)NCCN3CCCCCC3)CC2)cc1,1,94,-6,0.89,0
Cc1cc(OCCCC(=O)NC2=NCCS2)ccc1Cl,1.1,93,-2,0.98,-5
O=Cc1c(Sc2ccccc2)nc2ccccn2c1=O,1.1,95,-6,4.2*,-8
N/C(=N\OC(=O)CC1CCCCC1)c1ccccn1,0.2,128,53,4.8*,81*
O=c1[nH]c2cc3c(cc2cc1CN(CCO)S(=O)(=O)c1ccccc1Cl)OCCO3,1.1,96,13,0.78,-5
SMILES,FLuc act counter,STAT1 act,APP 5'UTR act,NF-kB neuron act,FLuc inhib CS
Cc1ccc(NC(=O)Cn2cncc2-c2ccc([N+](=O)[O-])cc2)cc1C,1,99,8,1.1,-3
CCOC(=O)c1nn(-c2ccc3c(c2)OCCO3)cc1O,0.2,96,158*,1.1,84*
Cc1nn(-c2ccccc2)c(Cl)c1/C=N/NC(=O)c1ccco1,0.4,141*,85,2.2,58*
CC(=O)N1N=C(c2ccc(C)cc2)OC1c1ccc(C)cc1 (stereo not drawn),1,122,29,1.8,-4
Brc1ccc(-c2nc(N/N=C/c3cccnc3)c3ccccc3n2)cc1,0,97,-10,1.3,96*
c1ccc(-c2nnc(NC3=NCCC3)o2)cc1,0.3,116,122,0.97,66*
Cc1ccc(C(=O)Oc2oc(-c3ccco3)nc2C=Nc2ccccc2)cc1,1,139*,49,3,0
COC(=O)C1C(=O)c2c([nH]c(C(=O)OCC3CCCO3)c2C)CC1C (stereo not drawn),0.5,120,89,1.9,54*

# Bioassay records: PubChem, several laboratories
